Measurements published in ChEMBL document CHEMBL1149303 (J Med Chem, 2004).
Activity calls are given as the source filed them. The calls are words filed in the database; no cut-off is given here.

Columns and labels:
[1] = biological target: T1, Prostaglandin G/H synthase 2 (Homo sapiens, UniProt P35354); type: tissue-based, Blood
T1 sequence (P35354 whole entry): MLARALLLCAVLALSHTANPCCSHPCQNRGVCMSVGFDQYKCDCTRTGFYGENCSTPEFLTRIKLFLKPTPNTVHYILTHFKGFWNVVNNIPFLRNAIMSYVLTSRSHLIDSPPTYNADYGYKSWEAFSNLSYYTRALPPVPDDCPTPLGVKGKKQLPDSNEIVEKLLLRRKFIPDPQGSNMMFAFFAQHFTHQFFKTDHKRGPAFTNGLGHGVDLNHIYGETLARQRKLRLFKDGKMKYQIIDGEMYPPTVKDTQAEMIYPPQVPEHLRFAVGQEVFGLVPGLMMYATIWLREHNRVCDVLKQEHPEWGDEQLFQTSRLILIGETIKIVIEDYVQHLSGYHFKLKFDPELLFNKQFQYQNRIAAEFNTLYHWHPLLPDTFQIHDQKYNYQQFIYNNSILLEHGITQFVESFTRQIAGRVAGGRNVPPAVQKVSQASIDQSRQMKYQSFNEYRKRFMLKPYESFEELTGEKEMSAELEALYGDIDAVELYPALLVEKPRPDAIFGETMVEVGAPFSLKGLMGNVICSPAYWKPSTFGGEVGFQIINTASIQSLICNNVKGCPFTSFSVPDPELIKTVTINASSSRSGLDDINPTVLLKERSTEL

[2] = species on record: Homo sapiens; assay: Selectivity ratio of IC50 for human COX1 to IC50 for human COX2
Procedure, shortened: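 Human whole blood, each compound tested in triplicate at 0.01–100 µmol/L final, vehicle DMSO. COX-1: blood preincubated 15 min at 37 °C, stimulated with calcium ionophore A-23,187 for 15 min, serum TXB2 by EIA. COX-2: heparinized blood preincubated 15 min, then LPS (100 µg/mL final, E. coli B4) for 24 h at 37 °C, plasma PGE2 by EIA. Ratio taken as IC50 COX-1/IC50 COX-2.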

[3] = system: Rattus norvegicus; assay: Antiinflammatory activity against carrageenan-induced oedema in Wistar rat paw at 3 mg/kg, ip after 3 hrs relative to control; type: functional; details: route intraperitoneal
Procedure, shortened: (§1)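 Wistar rats (250 g) got the drug ip from a 10 mg/mL DMSO solution. 1 h later, 0.1 mL of 1% λ-carrageenan was injected into the plantar region of the right paw. After 3 h the rats were euthanized with nembutal (100 mg/kg), and paws were cut at the ankle and weighed. Swelling inhibition is given as % vs the control group (6 rats/group, mean ± SEM).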

[4] = system: Rattus norvegicus; assay: Antiinflammatory activity against carrageenan-induced oedema in Wistar rat paw at 10 mg/kg, ip after 3 hrs relative to control; type: functional; details: route intraperitoneal
Procedure, shortened: as §1

[5] = system: Rattus norvegicus; assay: Antiinflammatory activity against carrageenan-induced oedema in Wistar rat paw at 30 mg/kg, ip after 3 hrs relative to control; type: functional; details: route intraperitoneal
Procedure, shortened: as §1

[6] = biological target: Prostaglandin G/H synthase 1 (Homo sapiens, UniProt P23219)
[7] = system: Rattus norvegicus; assay: Lethality in Wistar rat at 30 mg/kg, ip in carrageenan-induced paw oedema model; type: functional, organism-based; design: dose 30 mg/kg
Procedure, shortened: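 Wistar rats (250 g) were dosed ip from a 10 mg/mL DMSO solution, 1 h before 0.1 mL of 1% λ-carrageenan in the right hind paw. Deaths were noted over the following 3 h paw-oedema period in groups of six rats.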

[8] = Dissociation constant, pKa by sulfonamide/sulfonamidate equilibrium; type: physicochemical
Procedure, shortened: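 pKa was determined by UV spectrophotometry, to assign each compound's ionic state at pH 7.4.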

[9] = Dissociation constant, pKa by pyridinium/pyridine equilibrium; type: physicochemical
Procedure, shortened: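 Ionisation constant measured by UV spectrophotometry.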

Sequence of Prostaglandin G/H synthase 1 (P23219 whole entry): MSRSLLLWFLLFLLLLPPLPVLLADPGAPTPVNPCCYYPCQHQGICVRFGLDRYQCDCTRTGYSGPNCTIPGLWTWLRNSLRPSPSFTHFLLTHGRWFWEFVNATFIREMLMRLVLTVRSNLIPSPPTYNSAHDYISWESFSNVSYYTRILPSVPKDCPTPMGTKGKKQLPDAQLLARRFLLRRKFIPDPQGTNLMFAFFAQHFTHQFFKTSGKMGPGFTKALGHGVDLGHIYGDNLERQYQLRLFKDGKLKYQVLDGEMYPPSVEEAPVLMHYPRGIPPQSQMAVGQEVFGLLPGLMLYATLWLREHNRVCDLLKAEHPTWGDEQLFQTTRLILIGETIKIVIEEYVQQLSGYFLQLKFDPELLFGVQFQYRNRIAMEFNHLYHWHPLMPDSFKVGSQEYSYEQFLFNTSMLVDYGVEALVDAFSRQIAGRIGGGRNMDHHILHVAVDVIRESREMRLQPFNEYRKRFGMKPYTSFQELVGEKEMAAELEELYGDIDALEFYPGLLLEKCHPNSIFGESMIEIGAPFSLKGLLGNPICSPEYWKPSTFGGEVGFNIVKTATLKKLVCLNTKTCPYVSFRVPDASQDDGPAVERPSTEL

SMILES: CS(=O)(=O)Nc1ccncc1Oc1ccccc1Cl
- IC50 [1]: 130 nM
- Ratio IC50 [2]: 7.92
- inhibition in vivo at 3 mg/kg [3]: 9.47%
- inhibition in vivo at 10 mg/kg [4]: 37.5%
- inhibition in vivo at 30 mg/kg [5]: 62.8%
- IC50 [6]: 1030 nM

SMILES: CS(=O)(=O)Nc1ccncc1Oc1cccc(Cl)c1
- IC50 [1]: 1990 nM
- Ratio IC50 [2]: 5.45
- inhibition in vivo at 3 mg/kg [3]: 10.9%
- inhibition in vivo at 10 mg/kg [4]: 21%
- Activity [7]: Active
- pKa [8]: < 4
- pKa [9]: 7.74
- IC50 [6]: 10900 nM

SMILES: O=S(=O)(Nc1ccncc1Oc1ccccc1Cl)C(F)(F)F
- IC50 [1]: 150 nM
- Ratio IC50 [2]: 1.74
- IC50 [6]: 270 nM

SMILES: CS(=O)(=O)Nc1ccncc1Oc1ccc(Cl)cc1
- IC50 [1]: 1870 nM
- Ratio IC50 [2]: 0.77
- inhibition in vivo at 3 mg/kg [3]: 28.7%
- inhibition in vivo at 10 mg/kg [4]: 35.1%
- Activity [7]: Active
- pKa [8]: < 4
- pKa [9]: 7.97
- IC50 [6]: 1450 nM

SMILES: CN(c1ccccc1)c1cnccc1NS(=O)(=O)C(F)(F)F
- IC50 [1]: 47600 nM
- Ratio IC50 [2]: 0.097
- IC50 [6]: 4630 nM

SMILES: CS(=O)(=O)Nc1ccncc1Oc1cc(Cl)cc(Cl)c1
- IC50 [1]: > 100000 nM
- inhibition in vivo at 3 mg/kg [3]: 18%
- inhibition in vivo at 10 mg/kg [4]: 18%
- inhibition in vivo at 30 mg/kg [5]: 21.3%
- IC50 [6]: > 100000 nM

SMILES: O=S(=O)(Nc1ccncc1Oc1ccc(Cl)cc1)C(F)(F)F
- IC50 [1]: 1530 nM
- Ratio IC50 [2]: 0.24
- pKa [8]: < 1
- pKa [9]: 6.71
- IC50 [6]: 360 nM

SMILES: CCS(=O)(=O)Nc1ccncc1Oc1ccc(Cl)cc1
- IC50 [1]: 3280 nM
- Ratio IC50 [2]: 0.75
- pKa [8]: < 4
- pKa [9]: 7.98
- IC50 [6]: 2440 nM

SMILES: CCCS(=O)(=O)Nc1ccncc1Oc1ccccc1
- IC50 [1]: > 100000 nM
- IC50 [6]: 18400 nM

SMILES: O=S(=O)(Nc1ccncc1Oc1ccc(Br)cc1)C(F)(F)F
- IC50 [1]: 13800 nM
- Ratio IC50 [2]: 0.02
- inhibition in vivo at 3 mg/kg [3]: 5%
- inhibition in vivo at 10 mg/kg [4]: 8.33%
- inhibition in vivo at 30 mg/kg [5]: 36.7%
- IC50 [6]: 240 nM

SMILES: O=S(=O)(Nc1ccncc1Oc1cccc(Cl)c1)C(F)(F)F
- IC50 [1]: > 100000 nM
- IC50 [6]: 2270 nM

SMILES: CS(=O)(=O)Nc1ccncc1Oc1ccc(Br)cc1
- IC50 [1]: 7600 nM
- Ratio IC50 [2]: 0.18
- pKa [8]: < 4
- pKa [9]: 7.86
- IC50 [6]: 1410 nM

SMILES: CCCS(=O)(=O)Nc1ccncc1Oc1ccc(Cl)cc1
- IC50 [1]: 9690 nM
- Ratio IC50 [2]: 0.24
- IC50 [6]: 2300 nM

SMILES: COc1ccc(Oc2cnccc2NS(C)(=O)=O)cc1
- IC50 [1]: 2360 nM
- Ratio IC50 [2]: 0.76
- IC50 [6]: 1810 nM

SMILES: O=S(=O)(Nc1ccncc1[S+]([O-])c1ccccc1)C(F)(F)F (stereo not drawn)
- IC50 [1]: > 100000 nM
- pKa [8]: < 1
- pKa [9]: 5.69
- IC50 [6]: 25600 nM

SMILES: CS(=O)(=O)Nc1ccncc1Oc1ccccc1
- IC50 [1]: > 100000 nM
- Activity [7]: Active
- pKa [8]: 2.98
- pKa [9]: 8.13
- IC50 [6]: 410 nM

SMILES: COc1ccc(Oc2cnccc2NS(=O)(=O)C(F)(F)F)cc1
- IC50 [1]: 440 nM
- Ratio IC50 [2]: 0.59
- IC50 [6]: 260 nM

SMILES: CS(=O)(=O)Nc1ccncc1Sc1ccccc1
- IC50 [1]: 1190 nM
- Ratio IC50 [2]: 3.05
- inhibition in vivo at 3 mg/kg [3]: 7.44%
- inhibition in vivo at 10 mg/kg [4]: 40.7%
- Activity [7]: Active
- IC50 [6]: 3620 nM

SMILES: CS(=O)(=O)Nc1ccncc1S(=O)(=O)c1ccccc1
- IC50 [1]: > 100000 nM
- IC50 [6]: > 100000 nM

SMILES: O=S(=O)(Nc1ccncc1Oc1ccccc1)C(F)(F)F
- inhibition in vivo at 3 mg/kg [3]: 10.9%
- inhibition in vivo at 10 mg/kg [4]: 26%
- inhibition in vivo at 30 mg/kg [5]: 46.4%
- pKa [8]: < 1
- pKa [9]: 6.81

SMILES: O=S(=O)(Nc1ccncc1Oc1ccc(Cl)cc1Cl)C(F)(F)F
- IC50 [1]: 2550 nM
- Ratio IC50 [2]: 0.54
- IC50 [6]: 1370 nM

SMILES: O=S(=O)(c1ccccc1)c1cnccc1NS(=O)(=O)C(F)(F)F
- IC50 [1]: > 100000 nM
- pKa [8]: < 1
- pKa [9]: 5.3
- IC50 [6]: > 100000 nM

SMILES: O=S(=O)(Nc1ccncc1Nc1ccccc1)C(F)(F)F
- IC50 [1]: 90 nM
- Ratio IC50 [2]: 2.03
- inhibition in vivo at 3 mg/kg [3]: 22.7%
- inhibition in vivo at 10 mg/kg [4]: 34.5%
- inhibition in vivo at 30 mg/kg [5]: 44%
- IC50 [6]: 180 nM

SMILES: CS(=O)(=O)Nc1ccc([N+](=O)[O-])cc1Oc1ccccc1 [NIMESULIDE]
- inhibition in vivo at 3 mg/kg [3]: 23.7%
- inhibition in vivo at 10 mg/kg [4]: 40.2%
- inhibition in vivo at 30 mg/kg [5]: 44.3%

SMILES: O=S(=O)(Nc1ccncc1Oc1cc(Cl)cc(Cl)c1)C(F)(F)F
- IC50 [1]: > 100000 nM
- IC50 [6]: > 100000 nM

SMILES: CS(=O)(=O)Nc1ccncc1Oc1ccc(Cl)cc1Cl
- IC50 [1]: 120 nM
- Ratio IC50 [2]: 5.15
- inhibition in vivo at 3 mg/kg [3]: 20.9%
- inhibition in vivo at 10 mg/kg [4]: 15.8%
- inhibition in vivo at 30 mg/kg [5]: 32.7%
- pKa [8]: < 4
- pKa [9]: 7.81
- IC50 [6]: 620 nM

SMILES: O=S(=O)(Nc1ccncc1Sc1ccccc1)C(F)(F)F
- IC50 [1]: 530 nM
- Ratio IC50 [2]: 0.78
- pKa [8]: < 1
- pKa [9]: 6.54
- IC50 [6]: 410 nM

SMILES: CCS(=O)(=O)Nc1ccncc1Oc1ccccc1
- IC50 [1]: 14100 nM
- Ratio IC50 [2]: 0.38
- IC50 [6]: 5340 nM
